# Paper PMC12315948 (The FASEB Journal, 2021)
# Tests used:
# HeLa cells [1] = type: cell-based; conditions: 24 h treatment, 2 h 2.5 µg/mL pyolysin, MTT
# Outline: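 HeLa cells grown in DMEM with 10% FBS were seeded at 50,000 cells/mL. At 90% confluence they were treated in serum-free medium with vehicle, 100 µM test compound or 10 µM zaragozic acid, for 24 h or for indicated times. Cells were then challenged for 2 h with control medium or 2.5 µg/mL pyolysin. MTT (1 mg/mL, 2 h) was read at OD570 after DMSO lysis. Values are percentage of control; 4 independent experiments.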
# HeLa cells [2] = assay: Cytotoxicity per se in HeLa cells, MTT assay, control challenge; type: cell-based
# Outline: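 HeLa cells were seeded at 50,000 cells/mL in DMEM with 10% FBS. At 90% confluence they received serum-free medium with vehicle, 100 µM test compound or zaragozic acid for 24 h. They were then given a 2 h control-medium challenge without toxin. Viability was measured by MTT (1 mg/mL, 2 h; DMSO lysis; OD570) as percentage of control. Each point is one independent passage (n = 12).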
# squalene synthase = squalene synthase cell free assay; cited from earlier work
# A549 cells = assay: Cytoprotection of A549 cells against streptolysin O; type: cell-based, human; conditions: 24 h: 100 µM MPEX098 or 10 µM zaragozic acid; 2 h challenge
# Outline: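 A549 cells were grown in RPMI1640 with 5% FBS, 1% antibiotic-antimycotic and 1% glutamine, then seeded at 50,000 cells/mL. At 90% confluence they were given serum-free medium with vehicle or treatment for 24 h, then challenged 2 h with graded streptolysin O. Viability was read by MTT (1 mg/mL, 2 h, DMSO lysis, OD570). LDH in supernatants was read by the INT/PMS lactate assay at OD450, initially and after 30 min at 37°C, against NADH standards.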
Structure (SMILES),cytoprotection against pyolysin by isoprenoid treatment (HeLa cells [1]),cytotoxic concentration per se (HeLa cells [2]) [µM],"cell toxicity per se (HeLa cells [2]; MTT assay, control challenge, 100 µM MPEX098 or 10 µM zaragozic acid, 24 h, n = 12) [%]",IC50 (squalene synthase) [nM],protection of A549 cells against streptolysin O (A549 cells)
CC(C)=CCC/C(C)=C/CC/C(C)=C/CO[P@@](=O)(O)OP(=O)(O)O (stereo in doubt) [farnesyl diphosphate],but not farnesyl diphosphate (P = .12) increased cytoprotection,,,,
CC(C)=CCC/C(C)=C/CC/C(C)=C/CC/C(C)=C/COP(=O)(O)OP(=O)(O)O [geranylgeranyl diphosphate],increased cytoprotection against pyolysin,,,,
"C=C(CC[C@]12O[C@H](C(=O)O)[C@@](O)(C(=O)O)[C@](C(=O)O)(O1)[C@H](OC(=O)/C=C/[C@@H](C)C[C@@H](C)CC)[C@H]2O)[C@@H](OC(C)=O)[C@H](C)Cc1ccccc1 [Zaragozic acid, zaragozic acid]",,[…],13 ± 3,[…],protected A549 cells against a range of concentrations of streptolysin O
